Source: PubChem (Sanford-Burnham Center for Chemical Genomics)
DNMT1 inh: human DNMT1 methyltransferase inhibitors, primary screen, biochemical, molecular beacon, fluorescence, HinP1I cleavage, uHTS; inhibition (reported as % activation of signal), % at 10 µM; actives 0.83% (n = 360,000); AID 588458, 2011; in the data active = inhibition above about 50%
SKN-1 block: suppressors of acrylamide-induced Pgst-4::GFP reporter in worms, primary screen, SKN-1 inhibitor project, whole organism, uHTS, GFP/RFP fluorescence ratio, strain VP596 | C. elegans VP596 Pgst-4::GFP/RFP ratio, 24 h | actives 0.49% (n = 360,000) | AID 624304, 2012 | inhibition, % at 21.8 µM;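 active = interference check ratio from 0.5 to 1.5 plus GFP to RFP signal ratio inhibition reaching or exceeding a fixed threshold, cut at about 30% in these data, passing the limit was not always enough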
SUMO1 PPI mod: modulators of SUMO1 protein-protein interactions, primary screen, biochemical, uHTS. inhibition, % at 20 µM. SUMO1 binding to a labelled peptide, TR-FRET, 1 h. actives 0.33% (n = 360,000); in the data active = inhibition above about 37%
Target sequence (P63165 whole entry, looked up): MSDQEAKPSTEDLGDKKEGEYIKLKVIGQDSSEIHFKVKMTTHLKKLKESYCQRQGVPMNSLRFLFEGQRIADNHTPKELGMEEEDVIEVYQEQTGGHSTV
MT1-MMP act inh: blockers of MT1-MMP proenzyme processing, primary screen, HT1080 RFP-PRO-GFP cells, GFP/RFP fluorescence; Matrix metalloproteinase-14 (Homo sapiens), P50281; GFP/RFP ratio fluorescence, overnight; percent of plate control window, DMSO zero; GFP/RFP ratio change, % at 20 µM; actives 0.061% (n = 360,000); AID 651647, 2012;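 active = GFP/RFP ratio change of at least 30% with cell ATP level not reduced by more than half and red fluorescence within 50% of control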
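Assay system: RFP-PRO-GFP reporter HT1080 cells; read-out basis: GFP/RFP fluorescence ratio; benchmarks: DMSO wells and RFP-L50D-GFP cells; doses: 20 µM single dose, 1% DMSO; schedule: overnight cell settling, then overnight compound exposure, 37 °C, 5% CO2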
CSN inh: inhibitors of CSN-mediated cullin deneddylation, primary screen, biochemical, fluorescence polarization, uHTS; inhibition, % at 12.5 µM; AID 651999, 2013; Purified CSN, SCF-Nedd8-OG deneddylation; actives 0.38% (n = 360,000);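 active = pattern-corrected inhibition above about 35%, with an unprinted fluorescence ratio check between 0.5 and 1.5, limit read from the data, passing the limit was not always enough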;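 also: 0% = enzyme with substrate and 100% = substrate without enzyme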
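Material: purified human Csn5 enzyme expressed in HEK293T cells / Medium: Tris buffer pH 7.5, NaCl, DTT, Tween-20, trehalose, ovalbumin / Compound dosing: 12.5 µM single point / Schedule: 90 min incubation of compound, enzyme and substrate at room temperature / Signal: fluorescence polarization of the substrate / Control set: no-enzyme wells high, enzyme-with-substrate wells low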
Rpn11 block: Rpn11 (PSMD14) deubiquitinase inhibitors, primary screen, biochemical, fluorescence polarization, uHTS; 26S proteasome non-ATPase regulatory subunit 14 (Homo sapiens), O00487; human 26S proteasome, Ub4-pepOG fluorescence polarization; 20S core pre-blocked with epoxomicin; inhibition, % at 20 µM; actives 0.59% (n = 360,000);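 active = inhibition at 20 µM, scaled to each plate's controls, above about 33%, limit read from the data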
Target sequence (O00487 whole entry, looked up): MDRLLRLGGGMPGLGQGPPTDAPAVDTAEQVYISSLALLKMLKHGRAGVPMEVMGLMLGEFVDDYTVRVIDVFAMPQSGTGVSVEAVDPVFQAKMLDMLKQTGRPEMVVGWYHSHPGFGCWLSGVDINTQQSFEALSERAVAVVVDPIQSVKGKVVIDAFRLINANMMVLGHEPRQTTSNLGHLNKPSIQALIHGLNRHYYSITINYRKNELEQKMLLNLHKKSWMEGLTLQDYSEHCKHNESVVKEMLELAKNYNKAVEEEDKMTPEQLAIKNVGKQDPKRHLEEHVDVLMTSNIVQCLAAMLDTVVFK
Rpn11 inh conf: Rpn11 (PSMD14) deubiquitinase inhibitors, confirmation, biochemical, fluorescence polarization, single concentration; shares compounds with Rpn11 block; purified human 26S proteasome, Ub4-pepOG fluorescence polarization; proteasome pretreated with epoxomicin; inhibition, % at 20 µM; actives 29% (n = 1,900); AID 602318, 2012
MMP-2 inh: MMP-2 enzyme inhibition, confirmation, counter-screen for RPN11 inhibitor project, biochemical, fluorescence, single concentration; shares compounds with Rpn11 block; recombinant MMP-2, FRET peptide cleavage fluorescence; inhibition, % at 20 µM; actives 4% (n = 1,900); AID 602330, 2012;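 also: human MMP-2 activated beforehand with APMA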
Thrombin FP: bovine thrombin protease inhibition, confirmation, counter-screen for Rpn11 inhibitor project, biochemical, fluorescence polarization, single concentration. shares compounds with Rpn11 block. bovine thrombin cleavage of Ub4-pepOG. inhibition, % at 20 µM. actives 13% (n = 1,900). AID 602333, 2012;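 active = mean inhibition at least 40% at 20 µM, or signal 3 deviations below plate average, so some actives read negative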;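 also: plate controls were thrombin with DMSO for no effect and buffer wells lacking thrombin for full effect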
An asterisk follows results filed as active; x = no result given; + = active, no number. The list is not random: actives were taken first. Their share in the collection is about 2.3%. Rule as the data show it, unless noted: active = inhibition above about 40%; inactive = the rest.

SMILES	DNMT1 inh	SKN-1 block	SUMO1 PPI mod	MT1-MMP act inh	CSN inh	Rpn11 block	Rpn11 inh conf	MMP-2 inh	Thrombin FP
CCOC(=O)C1CCN(C(=O)CCc2nc3sc4c(c3c(=O)[nH]2)CCCC4)CC1	7	-2	2	-7	4	41*	67*	-4	46*
Cc1occc1-c1nnc(SCC(=O)NCCc2ccccc2)n1Cc1ccccc1	-4	24	2	-2	5	85*	13	-23	11
Cc1cccc(NC2=C/C(=N/S(=O)(=O)c3cccs3)c3ccccc3C2=O)c1	24	14	4	-27	1	0	x	x	x
CCN(CC)c1ccc(N2C(=O)CSC2=S)cc1	-8	8	-10	43	-6	51*	-3	61*	-22
COCCCn1c(=O)/c(=C\c2ccccc2OC(C)C)s/c1=C(/C#N)C(=O)Nc1ccc(C(=O)O)cc1	-5	5	-14	-13	44	99*	-85	-38	+
CC(O)(c1ccc(F)c(F)c1)c1nc(-c2cc(F)cc(F)c2)cs1 (stereo not drawn)	2	17	-2	7	-2	4	x	x	x
CSc1ccc(Cn2c(C)c(C(=O)NCc3ccco3)sc2=O)cc1	3	-8	3	1	-5	2	x	x	x
CC(C)c1ccc(N=C2NN=C(c3cccs3)CS2)cc1	-6	10	-6	-4	13	80*	-1	-1	3
COCCCNC(=O)C[C@@H]1C[C@@]2(C(=O)OC)CC(C)(C)CC=C2N(Cc2ccccc2)C1=O	x	12	-2	5	0	x	x	x	x
COC(=O)[C@@]12C[C@@H](CC(=O)NCc3ccc(C)o3)C(=O)N(CCc3ccc(OC)c(OC)c3)C1=CCC(C)(C)C2	x	-2	4	-1	4	x	x	x	x
COc1ccccc1Nc1nnc(SCC(=O)N2CCCC2=O)s1	0	14	-6	6	-2	-2	x	x	x
COc1ccc(NS(=O)(=O)c2cccc(C(=O)NCC3(N4CCOCC4)CCCCC3)c2)cc1	-2	4	-4	0	-4	-5	x	x	x
CC1CCN(CC(=O)Nc2nn(-c3ccccc3)nc2C(N)=O)CC1	1	-9	5	5	1	-1	x	x	x
C=CC[n+]1c(-c2ccccc2)csc1NC(C)(C)C	0	-9	-2	-2	4	-3	x	x	x
COc1cccc(-c2cc(C(=O)Nc3cc(C)on3)no2)c1	6	10	1	5	8	59*	31	32	-7
CCOC(=O)C1=C(O)/C(=C/c2ccc(-c3ccccc3C(=O)O)o2)SC1=Nc1ccc(OC)cc1	24	-30	11	-27	35	52*	60*	12	41*
Cc1cc(SCC(=O)c2ccc(Cl)cc2)nc(=O)[nH]1	-1	3	-25	-9	8	37*	1	-14	-7
COc1ccc(-c2nn(CCC(=O)O)cc2/C=C2\SC(N)=NC2=O)cc1	1	-2	-10	-1	-5	47*	38	-5	31
CCOc1cccc(-c2cnc3cccnn23)c1	5	1	-15	-9	-1	-8	x	x	x
CCOC(=O)[C@]12CCCC=C1N(Cc1cccc3ccccc13)C(=O)[C@H](CC(=O)NCc1cccs1)C2	x	2	3	-3	-3	x	x	x	x
COc1cc(/C=N/NC(=O)c2cccc([N+](=O)[O-])c2)ccc1OCc1ccccc1	1	-6	-3	12	2	0	x	x	x
NS(=O)(=O)c1ccc(NS(=O)(=O)c2ccc(NC(=O)c3ccc(-c4ccccc4)cc3)cc2)cc1	23	7	8	4	29	119*	109*	32	101*
CC(=O)N(/N=C1\Sc2ccccc2C1=O)c1ccccc1C	29	40*	20	-23	28	39*	5	-44	9
CC(=O)Nc1ccc(-c2ccnc3c2CC(C)(C(=O)Nc2ccc(F)c(Cl)c2)O3)cc1 (stereo not drawn)	3	4	2	6	1	2	x	x	x
CCc1nc2ccc(C(=O)N(C)CCCN(C)C)cn2c1N(C=O)CCC(C)C	1	20	0	-1	-1	5	x	x	x
SMILES	DNMT1 inh	SKN-1 block	SUMO1 PPI mod	MT1-MMP act inh	CSN inh	Rpn11 block	Rpn11 inh conf	MMP-2 inh	Thrombin FP
CC(=O)Nc1sc(C)c(C)c1C(=O)OCCOc1ccccc1	-4	6	14	4	-1	34*	-5	-31	-17
Fc1cccc(Cc2c(-c3ccco3)nc3c(Cl)cc(C(F)(F)F)cn23)c1	6	-10	0	3	8	9	x	x	x
COc1ccc(Cc2c(-c3ccc(C)cc3)nc3c(C)cc(Br)cn23)c(C)c1	-11	6	-5	-3	8	49*	22	16	13
COCCN(Cc1ccc(C)cc1)C(=O)[C@H]1O[C@@H](n2ccc(=O)[nH]c2=O)[C@H](O)[C@@H]1O	-2	2	8	3	-2	-10	x	x	x
Cc1ccc([C@H]2C[C@@H](O)[C@H](n3cc(COC(=O)c4ccccc4)nn3)CN2C(=O)c2cccs2)cc1	-5	15	2	0	-3	1	x	x	x
COc1ccc(C=C2SC(=S)N(CCCC(=O)Nc3ccc(C(=O)O)c(O)c3)C2=O)cc1OC	-12	5	-10	-9	9	45*	97*	-30	79*
Cc1ccc(-c2csc(N)n2)cc1	-10	-18	-4	-2	-3	4	x	x	x
O=C(Nc1ccccc1C(=O)Nc1nnc(C(F)(F)F)s1)c1ccccc1	-38	25	12	4	-3	35*	5	1	-6
